Consider three compounds from ChEMBL document CHEMBL3817782, “Synthesis, Structural Elucidation, and Biological Evaluation of NSC12, an Orally Available Fibroblast Growth Factor (FGF) Ligand Trap for the Treatment of FGF-Dependent Lung Tumors” (J Med Chem, 2016).

Converted amounts (≈) assume the structure as drawn. The source made the active and inactive calls. No cut-off for these calls is given here.

For data set [1], the system named is Mus musculus. As to the kind of experiment: Toxicity in C57BL/6 mouse xenografted with mouse LLC cells assessed as effect on body weight at 7.5 mg/kg administered as oral gavage for 7 days daily. It counts as organism-based. The note with it: in vivo, 168 h. The essentials: (§1)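 Eight-week-old C57BL/6 mice given 5 × 10^5 LLC cells sc in the dorsolateral flank in PBS. Dosing started once tumors were palpable: 7.5 mg/kg or vehicle daily by gavage in DMSO/H2O (1:1). Tumors measured in two dimensions, volume taken as (D × d²)/2. At the end, tumors harvested, weighed and photographed. Body weight and clinical signs followed throughout.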

A short description of data set [2]: Kinetic solubility in 3% DMSO solution in PBS at 44 to 100 uM stirred for 5 mins by HPLC-MS/MS analysis. It counts as physicochemical. The conditions noted are these: buffer. The gist of the method: (§2)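 Fresh DMSO stocks diluted into PBS to nominal 100, 44, 29, 16 and 8.9 μM, 3% DMSO final. Stirred 5 min (250 rpm, rt), centrifuged to remove undissolved material. Supernatant diluted 1:100 in MeCN containing internal standard (100 nM) and quantified by HPLC–ESI-MS/MS.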

Data set [3] addresses T1, Fibroblast growth factor 2 (Homo sapiens, UniProt P09038). As to the kind of experiment: Inhibition of human recombinant FGF2 assessed as reduction in HSPG/FGF2/[…] interaction by measuring FGF2 mediated […]-CHO-flg-1A-luc cell to CHO-K1 cell adhesion incubated for 2 hrs by luciferase assay. Type of data set: cell-based. The essentials:
(§3)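 Wild-type CHO-K1 monolayers fixed in 3% glutaraldehyde for 2 h at 4 °C, quenched with 0.1 M glycine. A745-CHO-flg-1A-luc cells (50 000 cells/cm²) added in serum-free medium plus 10 mM EDTA, with or without 30 ng/mL FGF2, plus increasing compound concentrations in 3% DMSO. Incubated 2 h at 37 °C. Unattached cells washed off; bound-cell luciferase measured. Triplicates.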

A short description of data set [4]: Kinetic solubility in DMEM buffer/1% DMSO assessed as recovered drug level at 10 uM after 4 hrs by HPLC-MS/MS analysis. Type of data set: physicochemical. The conditions noted are these: DMEM buffer with 1% DMSO; read-out: Drug recovery. The gist of the method:
(§4)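 Fresh DMSO stocks added 1:100 to DMEM plus 0.4% FBS, giving nominal 10, 6 or 3 μM and 1% DMSO final. Stirred 4 h (250 rpm, rt), centrifuged, supernatant diluted 1:100 in MeCN with internal standard. Quantified by HPLC–MS/MS.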

Data set [5] is described as follows: Antiproliferative activity against mouse LLC cells incubated for 48 hrs by PI-staining based flow cytometry. It counts as functional, cell-based. The conditions noted are these: Lewis lung carcinoma. The essentials:
(§5)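 LLC cells kept in DMEM plus 10% heat-inactivated FBS and cultured 48 h with compound in medium plus 1% DMSO final. PI-negative viable cells counted by flow cytometry to give absolute counts.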
In general terms: A flow cytometer gives signals particle by particle.

The subject of data set [6] is Mus musculus. Nature of the data set: Toxicity in C57BL/6 mouse xenografted with mouse LLC cells assessed as effect on clinical parameters at 7.5 mg/kg administered as oral gavage for 7 days daily. The conditions noted are these: in vivo, 168 h. Type of data set: organism-based. The gist of the method:
as §1

The nature of data set [7]: Kinetic solubility in 3% DMSO solution in PBS up to 30 uM stirred for 5 mins by HPLC-MS/MS analysis. The note with it: buffer. It counts as physicochemical. The essentials: as §2
Data set [8] relates to Lewis lung carcinoma. As to the kind of experiment: Antitumor activity against mouse LLC cells xenografted in C57BL/6 mouse assessed as tumor growth inhibition at 7.5 mg/kg administered as oral gavage for 7 days daily relative to vehicle-treated control. It counts as functional, organism-based. The gist of the method:
as §1

Data set [9] is described as follows: Plasma concentration in C57BL/6 mouse at 7.5 mg/kg administered as single dose measured after 30 mins. It counts as ADME, organism-based. The gist of the method: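 Eight-week-old mice given 7.5 mg/kg orally, with blood drawn 30 min, 2 h and 8 h later. Plasma proteins precipitated with acetonitrile containing internal standard (1:2). Analyte quantified by HPLC–ESI-MS/MS against calibration curves in spiked blank mouse plasma (linear 1–500 nM, LOQ 1 nM). Extraction recovery 90–95%.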

Data set [10] in a line: Dissociation constant, pKa of the compound in methanol-water mixture at 25 +/- 1 degC by potentiometric pH-metric method. It counts as physicochemical. The essentials: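 Potentiometric pH-metric titration in methanol–water mixtures from 40 to 10%. Aqueous pKa extrapolated. Titration curves fitted by nonlinear multiparametric analysis.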
The target in data set [11] is T1, Fibroblast growth factor 2. As to the kind of experiment: Inhibition of human recombinant FGF2 assessed as suppression of FGF2-stimulated FGFR1 phosphorylation in mouse LLC cells at 25 uM incubated for 20 mins by Western blot analysis. Type of data set: cell-based. The gist of the method: (§6)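 LLC cells stimulated with FGF2 (30 ng/mL) with or without compound in medium plus 3% DMSO for 20 min. Cells lysed in RIPA buffer with 1% Triton X-100, 0.2% Brij and 1 mM orthovanadate. Immunoblotted with anti-phospho-FGFR1, with β-actin as loading control.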

In data set [12] the test system is Lewis lung carcinoma. As to the kind of experiment: Antiangiogenic activity against mouse LLC cells xenografted in C57BL/6 mouse assessed as pale appearance at 7.5 mg/kg administered as oral gavage for 7 days daily. It counts as functional, organism-based. The gist of the method: as §1
Data set [13] addresses T1, Fibroblast growth factor 2. As to the kind of experiment: Binding affinity to human recombinant FGF2 treated for 4 mins measured after 10 mins by surface plasmon resonance spectroscopic analysis. The essentials:
(§7)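 Human recombinant FGF2 (20 μg/mL in 10 mM sodium acetate, pH 6.0) coupled to an EDC/NHS-activated CM5 chip, with an ethanolamine-blocked dextran reference cell. Compounds injected at 8–150 μM for 4 min (30 μL/min), then 10 min dissociation. Apparent Kd taken from dose-dependent binding. Samples in PBS with 3% DMSO.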

In data set [14] the test system is NCI-H520. As to the kind of experiment: Antiproliferative activity against human NCI-H520 cells incubated for 72 hrs by PI-staining based flow cytometry. Type of data set: functional, cell-based. The note with it: NCI-H520, 72 h. The gist of the method:
(§8)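 H520 cells kept in RPMI plus 10% FBS and cultured 72 h with compound in medium plus 1% DMSO final. Viable PI-negative cells counted by flow cytometry, with absolute counts from the analyzer's counting function.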

A short description of data set [15]: Kinetic solubility in DMEM buffer/1% DMSO assessed as recovered drug level at 6 uM after 4 hrs by HPLC-MS/MS analysis. It counts as physicochemical. The note with it: DMEM buffer with 1% DMSO; read-out: Drug recovery. The essentials: as §4
Data set [16] has as its target T1, Fibroblast growth factor 2. As to the kind of experiment: Binding affinity to human recombinant FGF2 at 8 to 150 uM treated for 4 mins measured after 10 mins by surface plasmon resonance spectroscopic analysis. The gist of the method:
as §7

Data set [17] deals with T1, Fibroblast growth factor 2. As to the kind of experiment: Inhibition of human recombinant FGF2 assessed as reduction in HSPG/FGF2/[…] interaction by measuring FGF2 mediated […]-CHO-flg-1A-luc cell to CHO-K1 cell adhesion at 100 uM incubated for 2 hrs by luciferase assay. Type of data set: cell-based. The gist of the method:
as §3

Data set [18] has as its target T1, Fibroblast growth factor 2. As to the kind of experiment: Inhibition of human recombinant FGF2 assessed as suppression of FGFR1 phosphorylation in mouse LLC cells at 100 uM incubated for 20 mins by Western blot analysis. It counts as cell-based. The essentials: as §6
(Immunoblotting shows a protein as a band on a membrane.)

The subject of data set [19] is NCI-H520. Nature of the data set: Antiproliferative activity against human NCI-H520 cells at 0.3 to 10 uM incubated for 72 hrs by PI-staining based flow cytometry. It counts as functional, cell-based. The gist of the method:
as §8

Data set [20] concerns Lewis lung carcinoma. As to the kind of experiment: Antiproliferative activity against mouse LLC cells at 0.3 to 10 uM incubated for 48 hrs by PI-staining based flow cytometry. Type of data set: functional, cell-based. The gist of the method:
as §5

Data set [21] is described as follows: Kinetic solubility in DMEM buffer/1% DMSO assessed as recovered drug level at 3 uM after 4 hrs by HPLC-MS/MS analysis. It counts as physicochemical. The note with it: DMEM buffer with 1% DMSO; read-out: Drug recovery. The essentials:
as §4

Data set [22] in a line: Kinetic solubility in DMEM buffer at 10 uM after 4 hrs in presence of EDTA by HPLC-MS/MS analysis. It counts as physicochemical. The note with it: DMEM buffer with EDTA; read-out: Kinetic_solubility. The gist of the method:
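10 μM (nominal) in DMEM plus 0.4% FBS with 2 mM EDTA and 1% DMSO final. Stirred 4 h (250 rpm, rt), then centrifuged. Supernatant diluted 1:100 in MeCN with internal standard and measured by HPLC–MS/MS. Mean of recovered concentration reported with ±.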

T1 sequence (P09038 143-288 limits assumed): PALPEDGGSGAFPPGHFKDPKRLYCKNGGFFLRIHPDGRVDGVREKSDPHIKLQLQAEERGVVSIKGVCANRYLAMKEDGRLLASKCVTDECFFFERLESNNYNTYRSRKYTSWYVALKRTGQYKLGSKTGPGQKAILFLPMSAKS

The term IC50 denotes the concentration at which inhibition is half-maximal. For orientation: pKa means the pH at which an ionisable group is half protonated. As usually defined, the Kd is the equilibrium constant for the complex coming apart. Consider `C[C@]12CC[C@H]3[C@@H](CC=C4C[C@@H](O)CC[C@@]43C)[C@@H]1CC[C@@H]2[C@@H](O)CC(O)(C(F)(F)F)C(F)(F)F`, for which the Activity entry in the data set on Mus musculus [1] is “Non-toxic”; with Mus musculus [6], “Non-toxic”; in data set [13], “Dose-dependent effect”. The Kinetic_solubility result in data set [2] is reported as “Insoluble”; in data set [7], “soluble”. Besides, the results for the IC50 (in data set [3]; in data set [5]; in the data set with NCI-H520 [14]) were 10 µM, 2 µM and 4.1 µM, respectively. Further, the solubility kinetic at 4 h, 10 µM in [4] was found to be 10.7 µM (≈ 5.18 µg/mL). In addition, the TGI result in the data set on Lewis lung carcinoma [8] was “Active”. This compound came in with a concentration at 0.5 h in [9] of 316 nM. In addition, the pKa in data set [10] was found to be 9.04. Further, the inhibition entry in data set [11] was “Active”. For the same compound, the result with Lewis lung carcinoma [12] was Active. In addition, the Kd in [13] is 40 µM.

`C[C@]12CC[C@H]3[C@@H](CC=C4C[C@@H](O)CC[C@@]43C)[C@@H]1CC[C@@H]2C(O)CC(O)(C(F)(F)F)C(F)(F)F` (some centres undefined): the IC50 in data set [3] was 10 µM; in [5] it was 2 µM; in the data set on NCI-H520 [14] it was 4.1 µM. The outcome with Lewis lung carcinoma [12] was Active.

Consider `C[C@]12CC[C@H]3[C@@H](CC=C4C[C@@H](O)CC[C@@]43C)[C@@H]1CC[C@@H]2[C@H](O)CC(O)(C(F)(F)F)C(F)(F)F`, for which the solubility kinetic at 4 h, 6 µM in [15] was 1.7 µM (≈ 0.824 µg/mL). The outcome (in data set [16]; with NCI-H520 [19]; in the data set on Lewis lung carcinoma [20]) was inactive. In addition, the Activity entry with Mus musculus [1] and in the data set on Mus musculus [6] was “Non-toxic” in each case. For the same compound, the solubility kinetic at 4 h, 10 µM in [4] is 2.1 µM (≈ 1.02 µg/mL); in [22], 1.73 µM. Moreover, the Kinetic_solubility entry in [7] was “Insoluble”. Moreover, the TGI entry in the data set with Lewis lung carcinoma [8] is “inactive”. Further, the inhibition result in data set [17] and in [18] was “inactive” each time. Also, the concentration at 0.5 h in data set [9] is 128 nM. Also, the pKa in [10] is 9.08. The solubility kinetic at 4 h, 3 µM in data set [21] amounted to 1.4 µM (≈ 0.678 µg/mL).
